Data taken from ChEMBL document CHEMBL1681705, “Optimisation of ITK inhibitors through successive iterative design cycles” (Bioorg Med Chem Lett, 2011).

Tests used:
[1] = target: T1, Tyrosine-protein kinase ITK/TSK (Homo sapiens, UniProt Q08881); experiment: Inhibition of recombinant GST-tagged full-length ITK expressed in baculovirus expression system after 30 mins by scintillation proximity assay
T1 sequence (Q08881 whole entry): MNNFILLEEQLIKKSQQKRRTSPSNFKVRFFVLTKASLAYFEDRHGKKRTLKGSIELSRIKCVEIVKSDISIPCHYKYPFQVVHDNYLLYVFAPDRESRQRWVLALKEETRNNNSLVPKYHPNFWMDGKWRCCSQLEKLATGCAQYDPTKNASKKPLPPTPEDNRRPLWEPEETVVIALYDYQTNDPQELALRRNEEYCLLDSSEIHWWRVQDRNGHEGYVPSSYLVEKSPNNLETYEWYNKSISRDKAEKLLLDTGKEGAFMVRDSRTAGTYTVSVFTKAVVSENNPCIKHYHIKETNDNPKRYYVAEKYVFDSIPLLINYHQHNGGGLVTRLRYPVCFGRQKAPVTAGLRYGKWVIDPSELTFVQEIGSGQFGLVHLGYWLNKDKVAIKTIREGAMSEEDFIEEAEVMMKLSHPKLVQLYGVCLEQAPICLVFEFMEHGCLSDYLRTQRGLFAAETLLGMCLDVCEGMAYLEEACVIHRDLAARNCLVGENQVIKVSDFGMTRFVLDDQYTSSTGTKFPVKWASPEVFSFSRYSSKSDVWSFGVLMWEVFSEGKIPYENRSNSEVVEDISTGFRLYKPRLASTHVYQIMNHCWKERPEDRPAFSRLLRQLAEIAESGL

[2] = target: Tyrosine-protein kinase Lck (Homo sapiens) (UniProt P06239); experiment: Inhibition of Lck at 1 uM
Chain of Tyrosine-protein kinase Lck (Homo sapiens) (P06239 2-509 limits assumed): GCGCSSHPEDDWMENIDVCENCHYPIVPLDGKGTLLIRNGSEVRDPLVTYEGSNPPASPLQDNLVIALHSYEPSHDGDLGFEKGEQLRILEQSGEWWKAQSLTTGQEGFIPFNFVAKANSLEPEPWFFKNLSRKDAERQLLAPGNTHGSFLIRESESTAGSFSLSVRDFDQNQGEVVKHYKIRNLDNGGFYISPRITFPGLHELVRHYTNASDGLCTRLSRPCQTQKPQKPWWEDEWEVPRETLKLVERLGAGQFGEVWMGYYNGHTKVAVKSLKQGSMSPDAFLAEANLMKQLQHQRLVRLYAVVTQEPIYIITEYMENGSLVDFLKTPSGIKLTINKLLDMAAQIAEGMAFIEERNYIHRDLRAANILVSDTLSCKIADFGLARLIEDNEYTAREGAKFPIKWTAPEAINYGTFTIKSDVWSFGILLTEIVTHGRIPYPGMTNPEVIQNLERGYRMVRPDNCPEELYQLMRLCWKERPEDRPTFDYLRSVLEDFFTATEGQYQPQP
Procedure, shortened: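 Single-point screen within a 108-kinase selectivity panel. Each kinase was tested with inhibitor at 0.1 and 1.0 micromolar, and activity was recorded as percent inhibition.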

[3] = target: Protein kinase C theta type (Homo sapiens) (UniProt Q04759); experiment: Inhibition of PKCtheta at 1 uM; values are per cent of control
Chain of Protein kinase C theta type (Homo sapiens) (Q04759 whole entry, looked up): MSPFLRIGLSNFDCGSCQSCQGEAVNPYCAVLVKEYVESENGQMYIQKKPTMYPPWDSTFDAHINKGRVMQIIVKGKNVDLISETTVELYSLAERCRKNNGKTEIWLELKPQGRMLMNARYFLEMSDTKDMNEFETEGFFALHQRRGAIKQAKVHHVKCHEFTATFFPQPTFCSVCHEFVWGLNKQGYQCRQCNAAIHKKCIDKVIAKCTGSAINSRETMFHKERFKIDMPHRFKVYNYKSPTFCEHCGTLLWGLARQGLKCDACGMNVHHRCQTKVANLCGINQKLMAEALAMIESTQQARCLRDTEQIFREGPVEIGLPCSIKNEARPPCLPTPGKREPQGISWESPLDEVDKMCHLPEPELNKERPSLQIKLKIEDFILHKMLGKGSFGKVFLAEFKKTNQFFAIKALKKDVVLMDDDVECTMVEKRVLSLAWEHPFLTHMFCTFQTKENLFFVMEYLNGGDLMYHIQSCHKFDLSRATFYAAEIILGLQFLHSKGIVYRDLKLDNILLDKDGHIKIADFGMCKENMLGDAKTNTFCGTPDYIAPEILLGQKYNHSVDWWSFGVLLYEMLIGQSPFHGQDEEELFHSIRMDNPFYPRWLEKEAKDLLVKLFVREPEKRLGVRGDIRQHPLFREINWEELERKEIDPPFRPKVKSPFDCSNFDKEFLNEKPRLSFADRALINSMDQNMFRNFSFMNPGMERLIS

[4] = target: Mitogen-activated protein kinase 8 (Homo sapiens) (UniProt P45983); experiment: Inhibition of JNK1a1 at 0.1 uM; values are per cent of control
Chain of Mitogen-activated protein kinase 8 (Homo sapiens) (P45983 whole entry): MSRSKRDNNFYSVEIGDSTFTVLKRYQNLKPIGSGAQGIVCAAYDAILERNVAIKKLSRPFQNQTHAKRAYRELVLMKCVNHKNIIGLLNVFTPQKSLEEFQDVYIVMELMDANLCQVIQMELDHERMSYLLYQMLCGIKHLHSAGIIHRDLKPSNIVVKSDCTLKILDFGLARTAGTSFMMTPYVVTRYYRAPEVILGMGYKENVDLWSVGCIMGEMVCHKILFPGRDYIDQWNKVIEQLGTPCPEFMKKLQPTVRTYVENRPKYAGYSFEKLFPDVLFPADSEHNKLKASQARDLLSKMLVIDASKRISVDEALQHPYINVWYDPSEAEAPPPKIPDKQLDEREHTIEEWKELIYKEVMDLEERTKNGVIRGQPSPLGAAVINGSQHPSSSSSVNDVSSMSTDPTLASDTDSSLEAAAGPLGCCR

[5] = target: T2, Mitogen-activated protein kinase kinase kinase 7 (Homo sapiens) (UniProt O43318); experiment: Inhibition of TAK1 at 0.1 uM; values are per cent of control
T2 sequence (whole entry): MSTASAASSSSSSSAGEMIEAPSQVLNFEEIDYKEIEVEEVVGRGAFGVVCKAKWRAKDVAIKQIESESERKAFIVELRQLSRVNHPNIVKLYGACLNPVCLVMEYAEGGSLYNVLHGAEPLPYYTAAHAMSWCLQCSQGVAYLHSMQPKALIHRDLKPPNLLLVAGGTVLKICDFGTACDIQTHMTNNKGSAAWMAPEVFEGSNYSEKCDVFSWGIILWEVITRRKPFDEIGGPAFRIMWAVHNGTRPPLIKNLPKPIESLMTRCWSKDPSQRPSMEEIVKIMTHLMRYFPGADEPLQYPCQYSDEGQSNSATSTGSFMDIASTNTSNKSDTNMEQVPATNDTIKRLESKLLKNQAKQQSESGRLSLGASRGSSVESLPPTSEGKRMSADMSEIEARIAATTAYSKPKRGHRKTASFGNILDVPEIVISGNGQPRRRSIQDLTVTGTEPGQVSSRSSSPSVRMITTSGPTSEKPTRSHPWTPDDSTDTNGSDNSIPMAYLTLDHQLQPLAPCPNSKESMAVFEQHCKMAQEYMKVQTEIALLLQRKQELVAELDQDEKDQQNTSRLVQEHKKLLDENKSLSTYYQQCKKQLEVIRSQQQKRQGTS

[6] = target: Dual specificity mitogen-activated protein kinase kinase 1 (Homo sapiens) (UniProt Q02750); experiment: Inhibition of MEK1 at 0.1 uM; values are per cent of control
Chain of Dual specificity mitogen-activated protein kinase kinase 1 (Homo sapiens) (Q02750 whole entry): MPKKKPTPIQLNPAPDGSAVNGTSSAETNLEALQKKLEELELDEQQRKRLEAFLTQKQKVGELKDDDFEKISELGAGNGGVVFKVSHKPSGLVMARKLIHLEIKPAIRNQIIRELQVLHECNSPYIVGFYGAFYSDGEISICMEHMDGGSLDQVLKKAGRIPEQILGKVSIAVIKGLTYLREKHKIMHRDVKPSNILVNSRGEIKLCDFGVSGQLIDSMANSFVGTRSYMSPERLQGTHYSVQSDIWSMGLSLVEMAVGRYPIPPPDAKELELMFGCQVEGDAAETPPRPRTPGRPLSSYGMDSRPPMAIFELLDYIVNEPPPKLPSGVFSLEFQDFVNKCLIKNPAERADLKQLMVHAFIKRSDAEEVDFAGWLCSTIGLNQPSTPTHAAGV

[7] = target: T3, Ephrin type-B receptor 2 (Homo sapiens) (UniProt P29323); experiment: Inhibition of EphB2 at 0.1 uM; values are per cent of control
T3 sequence (whole entry): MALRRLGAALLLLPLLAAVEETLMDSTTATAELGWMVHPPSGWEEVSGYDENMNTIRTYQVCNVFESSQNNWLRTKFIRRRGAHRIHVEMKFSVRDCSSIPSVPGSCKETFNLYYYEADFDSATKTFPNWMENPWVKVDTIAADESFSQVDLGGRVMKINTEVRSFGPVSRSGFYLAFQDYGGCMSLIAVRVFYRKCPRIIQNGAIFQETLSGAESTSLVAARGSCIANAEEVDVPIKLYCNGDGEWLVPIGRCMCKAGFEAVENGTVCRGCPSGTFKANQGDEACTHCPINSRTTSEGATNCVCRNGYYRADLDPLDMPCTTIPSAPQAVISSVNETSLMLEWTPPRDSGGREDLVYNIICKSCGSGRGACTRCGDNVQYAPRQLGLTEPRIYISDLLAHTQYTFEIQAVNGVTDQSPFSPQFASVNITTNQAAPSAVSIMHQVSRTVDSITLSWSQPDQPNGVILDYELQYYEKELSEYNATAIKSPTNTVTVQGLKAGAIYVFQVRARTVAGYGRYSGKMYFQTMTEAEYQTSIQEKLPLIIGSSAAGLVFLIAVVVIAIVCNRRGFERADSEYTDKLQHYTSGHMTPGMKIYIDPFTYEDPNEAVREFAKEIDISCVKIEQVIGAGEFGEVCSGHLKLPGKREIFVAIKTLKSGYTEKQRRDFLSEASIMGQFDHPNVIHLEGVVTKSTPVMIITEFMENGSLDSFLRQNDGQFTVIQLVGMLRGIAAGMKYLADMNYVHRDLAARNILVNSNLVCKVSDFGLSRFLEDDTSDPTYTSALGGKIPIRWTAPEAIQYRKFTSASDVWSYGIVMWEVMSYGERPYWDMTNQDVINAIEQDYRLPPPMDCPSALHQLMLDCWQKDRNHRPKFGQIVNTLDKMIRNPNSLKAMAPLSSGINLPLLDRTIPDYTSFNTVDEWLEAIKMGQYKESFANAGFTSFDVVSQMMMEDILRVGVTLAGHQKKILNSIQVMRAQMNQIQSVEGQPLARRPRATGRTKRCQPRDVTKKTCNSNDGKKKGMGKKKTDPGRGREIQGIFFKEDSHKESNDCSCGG

[8] = target: Fibroblast growth factor receptor 1 (Homo sapiens) (UniProt P11362); experiment: Inhibition of FGFR1 at 0.1 uM; values are per cent of control
Chain of Fibroblast growth factor receptor 1 (Homo sapiens) (P11362 22-822 limits assumed): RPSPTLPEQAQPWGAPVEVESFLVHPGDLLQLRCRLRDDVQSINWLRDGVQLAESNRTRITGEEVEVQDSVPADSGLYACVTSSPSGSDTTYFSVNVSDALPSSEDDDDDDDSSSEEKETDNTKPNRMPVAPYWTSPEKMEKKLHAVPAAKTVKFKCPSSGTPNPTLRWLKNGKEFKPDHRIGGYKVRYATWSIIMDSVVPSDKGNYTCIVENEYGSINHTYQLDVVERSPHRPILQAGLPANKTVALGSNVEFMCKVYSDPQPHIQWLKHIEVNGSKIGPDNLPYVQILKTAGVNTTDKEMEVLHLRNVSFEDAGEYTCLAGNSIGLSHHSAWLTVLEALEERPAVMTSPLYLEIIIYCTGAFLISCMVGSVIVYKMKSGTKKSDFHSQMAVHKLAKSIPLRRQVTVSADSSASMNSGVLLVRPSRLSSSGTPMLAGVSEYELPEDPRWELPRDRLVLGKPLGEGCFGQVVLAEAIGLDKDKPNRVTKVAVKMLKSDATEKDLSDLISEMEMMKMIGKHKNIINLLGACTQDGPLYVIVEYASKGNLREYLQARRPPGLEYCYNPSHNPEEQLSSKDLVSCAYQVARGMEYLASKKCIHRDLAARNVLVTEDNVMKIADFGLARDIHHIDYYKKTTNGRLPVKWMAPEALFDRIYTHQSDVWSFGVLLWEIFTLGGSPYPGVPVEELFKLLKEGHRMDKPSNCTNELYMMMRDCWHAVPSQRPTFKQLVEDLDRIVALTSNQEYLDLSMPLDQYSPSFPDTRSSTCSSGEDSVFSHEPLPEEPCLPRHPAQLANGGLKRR

| Structure (SMILES) | IC50 [1] | inhibition [2] | residual activity [3] | residual activity [4] | residual activity [5] | residual activity [6] | residual activity [7] | residual activity [8] |
| --- | --- | --- | --- | --- | --- | --- | --- | --- |
| Cc1ccc2cc(-c3n[nH]c4ccc(NC5CCNC5)cc34)[nH]c2c1 (stereo unspecified) | 11 nM | 0% | 23% | 101% | 73% | 51% | 87% | 0% |
| Cc1ccc2cc(-c3n[nH]c4ccc(NC5CCN(Cc6ccccc6)CC5)cc34)[nH]c2c1 | 23 nM | 9% | 6% | 83% | 84% | 96% | 99% | 2% |
